Key:
LTBP1 [1] = target: T1, LTBP1 (Rhodnius prolixus, UniProt Q7YT09); assay: isothermal titration calorimetry, single-site fit; type: binding
T1 sequence (Q7YT09 18-173): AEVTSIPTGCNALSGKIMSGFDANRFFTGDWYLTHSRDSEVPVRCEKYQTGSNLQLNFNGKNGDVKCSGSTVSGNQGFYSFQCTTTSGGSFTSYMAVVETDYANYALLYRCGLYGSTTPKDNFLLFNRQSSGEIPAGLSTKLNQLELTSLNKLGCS

LTBP1 [2] = target: T2, LTBP1 (Rhodnius prolixus, UniProt Q7YT09, Y131A); assay: isothermal titration calorimetry, single-site fit; type: binding
T2 sequence (Q7YT09 18-173 Y131A): T1 sequence (Q7YT09 18-173)
Procedure, shortened: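 Titrated by ITC at 30 °C in 20 mM Tris HCl, pH 7.5, 150 mM NaCl, with 2 µM protein in the cell and 10 µL injections of ligand. Eicosanoid ligand solutions were prepared by removing ethanol and sonicating with buffer. Injection enthalpies were fitted to a single-site binding model.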

Compound	Kd (LTBP1 [1])	Kd (LTBP1 [2])
CCCCC/C=C\C[C@@H](O)/C=C/C=C/C=C\[C@@H](O)CCCC(=O)O [LTB4]	238 nM	–
CCCCC/C=C\C\C=C/C=C/C=C/[C@@H](SC[C@H](NC(=O)CC[C@H](N)C(=O)O)C(=O)NCC(=O)O)[C@@H](O)CCCC(=O)O [LTC4]	–	47.6 nM
CCCCC/C=C\C\C=C/C=C/C=C/[C@@H](SC[C@H](N)C(=O)NCC(=O)O)[C@@H](O)CCCC(=O)O [LTD4]	–	47.6 nM
CCCCC/C=C\C\C=C/C=C/C=C/[C@@H](SC[C@H](N)C(=O)O)[C@@H](O)CCCC(=O)O [LTE4]	2.13 nM	–

— publication PMC4990137 (ACS chemical biology, 2016)
